ChEMBL document CHEMBL1772991, “Synthesis and structure-activity relationship of tricyclic carboxylic acids as novel anti-histamines” (Bioorg Med Chem, 2011)

How the values were obtained:
Mus musculus [1] = assay: Antiinflammatory activity in ovalbumin-sensitized BALB/c mouse biphasic allergic model assessed as late type reaction at 10 mg/kg, po administered 1 hr before ovalbumin challenge measured 24 hrs after elicitation by ear swelling assay; type: functional
How it was run: (§1)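 Female Balb/c mice, 8 weeks old, sensitized i.p. with OVA plus alum. Two weeks later, compound given orally as a 0.5% methylcellulose suspension at 10 mg/kg, 1 h before intradermal OVA into the ear.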

Mus musculus [2] = species on record: Mus musculus; assay: Ex vivo receptor occupancy of histamine H1 receptor in mouse brain at ED70 after 30 mins by scintillation counting; type: functional
Mus musculus [3] = assay: Antiinflammatory activity in ovalbumin-sensitized BALB/c mouse biphasic allergic model assessed as immediate type reaction at 10 mg/kg, po administered 1 hr before ovalbumin challenge measured 1 hr after elicitation by ear swelling assay; type: functional; how it was run: as §1
Histamine H1 receptor = Histamine H1 receptor (Homo sapiens, UniProt P35367); assay: Displacement of [3H]pyrilamine from human histamine H1 receptor expressed in CHO-K1 cells after 60 mins by scintillation counting; type: cell-based
Chain of Histamine H1 receptor (P35367 whole entry): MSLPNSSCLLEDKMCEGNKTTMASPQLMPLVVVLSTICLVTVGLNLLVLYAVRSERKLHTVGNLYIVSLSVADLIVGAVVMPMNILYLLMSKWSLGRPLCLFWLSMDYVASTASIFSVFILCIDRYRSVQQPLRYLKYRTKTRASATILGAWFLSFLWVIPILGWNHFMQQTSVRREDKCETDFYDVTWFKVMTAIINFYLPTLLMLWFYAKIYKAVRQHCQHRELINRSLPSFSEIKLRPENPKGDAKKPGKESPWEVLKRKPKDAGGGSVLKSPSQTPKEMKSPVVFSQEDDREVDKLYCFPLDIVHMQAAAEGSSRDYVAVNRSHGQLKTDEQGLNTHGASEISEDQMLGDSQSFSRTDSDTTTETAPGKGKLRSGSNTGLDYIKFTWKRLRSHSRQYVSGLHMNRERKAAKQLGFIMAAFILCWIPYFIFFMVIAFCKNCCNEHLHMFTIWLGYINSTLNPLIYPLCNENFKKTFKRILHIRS

[4] = Permeability from apical to basolateral side of human Caco2 cells after 120 mins; conditions: Caco-2
Homo sapiens = species on record: Homo sapiens; assay: Ratio of IC50 for human adrenergic alpha1 to IC50 for human histamine H1 receptor
Mus musculus [5] = assay: In vivo antihistaminic activity at histamine H1 receptor in ddY mouse assessed as inhibition of histamine-induced skin vascular permeability at 3 mg/kg, po administered 1 hr before histamine challenge by Evan's blue staining; type: functional
How it was run: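 Female ddY mice, 8 weeks old, dosed orally at 3 mg/kg as a suspension in 0.5% methylcellulose, 1 h before intradermal histamine ([…]) into back skin, following i.v. Evans blue. Mice sacrificed 30 min after histamine; dyed area measured. % inhibition, mean ± SE of six mice.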

[6] = molecular target: T1, Adrenergic receptor alpha-1 (Homo sapiens, UniProt P35348+P25100+P35368); assay: Displacement of [3H]prazosin from human adrenergic alpha1 expressed in CHO-K1 cells after 30 mins by scintillation counting; type: cell-based
T1 sequence (P35348 whole entry): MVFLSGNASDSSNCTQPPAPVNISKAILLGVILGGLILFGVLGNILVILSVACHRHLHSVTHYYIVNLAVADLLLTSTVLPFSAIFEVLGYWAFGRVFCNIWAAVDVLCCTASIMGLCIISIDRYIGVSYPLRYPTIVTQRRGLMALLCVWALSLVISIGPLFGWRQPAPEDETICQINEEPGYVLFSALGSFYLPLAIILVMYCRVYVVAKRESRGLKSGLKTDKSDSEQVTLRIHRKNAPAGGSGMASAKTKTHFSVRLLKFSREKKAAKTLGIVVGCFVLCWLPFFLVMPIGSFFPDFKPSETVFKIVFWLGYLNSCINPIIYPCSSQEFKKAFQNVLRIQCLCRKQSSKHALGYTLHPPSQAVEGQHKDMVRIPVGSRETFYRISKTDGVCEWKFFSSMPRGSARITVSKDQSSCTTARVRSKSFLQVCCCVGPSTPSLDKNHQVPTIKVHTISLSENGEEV
T1 sequence (P25100 whole entry): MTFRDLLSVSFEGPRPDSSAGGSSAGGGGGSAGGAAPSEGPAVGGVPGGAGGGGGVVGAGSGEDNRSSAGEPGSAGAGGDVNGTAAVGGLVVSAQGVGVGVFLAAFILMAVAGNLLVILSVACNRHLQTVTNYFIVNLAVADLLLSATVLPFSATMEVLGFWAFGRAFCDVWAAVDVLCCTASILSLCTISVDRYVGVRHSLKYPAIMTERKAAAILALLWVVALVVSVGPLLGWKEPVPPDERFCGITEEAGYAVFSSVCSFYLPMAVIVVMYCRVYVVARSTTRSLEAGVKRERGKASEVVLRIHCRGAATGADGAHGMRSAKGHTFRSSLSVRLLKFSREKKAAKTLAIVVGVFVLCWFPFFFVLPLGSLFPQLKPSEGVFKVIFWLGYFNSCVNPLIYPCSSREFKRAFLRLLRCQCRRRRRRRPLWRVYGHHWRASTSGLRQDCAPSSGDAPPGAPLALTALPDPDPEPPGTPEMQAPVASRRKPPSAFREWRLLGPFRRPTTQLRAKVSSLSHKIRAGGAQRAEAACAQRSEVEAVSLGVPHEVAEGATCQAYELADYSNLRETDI
T1 sequence (P35368 whole entry): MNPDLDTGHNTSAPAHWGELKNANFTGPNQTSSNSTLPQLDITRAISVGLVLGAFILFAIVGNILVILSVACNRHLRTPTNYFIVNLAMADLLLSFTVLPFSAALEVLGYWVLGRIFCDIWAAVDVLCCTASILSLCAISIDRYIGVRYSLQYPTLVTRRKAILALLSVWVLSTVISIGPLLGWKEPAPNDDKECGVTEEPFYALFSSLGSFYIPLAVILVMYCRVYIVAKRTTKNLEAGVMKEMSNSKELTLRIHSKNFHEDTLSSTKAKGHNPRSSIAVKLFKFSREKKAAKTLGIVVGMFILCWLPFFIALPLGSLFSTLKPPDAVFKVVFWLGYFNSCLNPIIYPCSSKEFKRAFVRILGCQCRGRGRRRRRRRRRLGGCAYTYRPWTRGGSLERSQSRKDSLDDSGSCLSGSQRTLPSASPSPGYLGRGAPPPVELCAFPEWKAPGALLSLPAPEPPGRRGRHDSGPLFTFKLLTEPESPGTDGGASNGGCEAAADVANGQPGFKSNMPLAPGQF
How it was run: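 Membranes from stable recombinant CHO-K1 cells expressing human α1 adrenoceptor were incubated with graded compound concentrations and 0.3 nM [3H]-prazosin in 50 mM Tris-HCl pH 7.6 for 30 min at room temperature. Nonspecific binding was defined with 1 µM prazosin. Samples were filtered on GF/B, washed and scintillation counted; specific binding is total minus nonspecific. Single experiment.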

[7] = Oral bioavailability in fasted rat at 10 mg/kg after 24 hrs; type: ADME, organism-based; conditions: in vivo
How it was run: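 Fasted male rats (n = 3 per route). Dosing: 1 mg/kg i.v. in 5% glucose/0.1 N HCl (9:1), or 10 mg/kg p.o. as a 0.5% methylcellulose suspension. Jugular blood sampled up to 24 h (po: 15, 30 min, 1, 2, 4, 6, 24 h) and plasma stored at -70 °C. AUCs taken from plasma concentration–time courses. BA = (AUCpo/Dpo)/(AUCiv/Div) × 100.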

Mus musculus [8] = species on record: Mus musculus; assay: animal or person; type: functional; conditions: ddY, po

| SMILES | IC50 (Histamine H1 receptor) | Papp A→B at 2 h [4] | also measured |
| --- | --- | --- | --- |
| CC(C)(C(=O)O)c1ccc(C(O)CCCN2CCC(C(O)(c3ccccc3)c3ccccc3)CC2)cc1 (stereo not drawn) [FEXOFENADINE] | – | – | inhibition in vivo at 10 mg/kg (Mus musculus [1]): 6%; Activity (Mus musculus [2]): 12%; inhibition in vivo at 10 mg/kg (Mus musculus [3]): 61% |
| Cn1c(N2CCN(CC/C=C3\c4ccccc4COc4ccc(CC(=O)O)cc43)CC2)cc(=O)n(C)c1=O | 540 nM | 4.7 ×10⁻⁶ cm/s | – |
| Cn1c(N2CCN(CC/C=C3/c4ccccc4COc4ccc(CC(=O)O)cc43)CC2)cc(=O)n(C)c1=O | 84 nM | 7.3 ×10⁻⁶ cm/s | inhibition in vivo at 10 mg/kg (Mus musculus [1]): 78%; Ratio IC50 (Homo sapiens): 57; inhibition in vivo at 3 mg/kg (Mus musculus [5]): 53%; IC50 [6]: 4800 nM; bioavailability [7]: 76%; inhibition in vivo at 10 mg/kg (Mus musculus [3]): 105% |
| CN1CCC(=C2c3ccccc3CC(=O)c3sccc32)CC1 [KETOTIFEN] | – | – | inhibition in vivo at 10 mg/kg (Mus musculus [1]): 3%; ED70 (Mus musculus [8]): 0.067 mg/kg; inhibition in vivo at 10 mg/kg (Mus musculus [3]): 119% |
| Cn1c(N2CCCN(CC/C=C3/c4ccccc4CCc4ccc(C(=O)O)cc43)CC2)cc(=O)n(C)c1=O | 153 nM | 6.9 ×10⁻⁶ cm/s | – |
| Cn1c(N2CCN(CC/C=C3/c4ccccc4CCc4ccc(CC(=O)O)cc43)CC2)cc(=O)n(C)c1=O | 195 nM | 14.7 ×10⁻⁶ cm/s | – |
| Cn1c(N2CCCN(CCCN3c4ccccc4COc4ccc(C(C)(C)C(=O)O)cc43)CC2)cc(=O)n(C)c1=O | 150 nM | 4.6 ×10⁻⁶ cm/s | – |
| Cn1c(N2CCCN(CCCN3c4ccccc4CCc4ccc(C(C)(C)C(=O)O)cc43)CC2)cc(=O)n(C)c1=O | 75 nM | 7 ×10⁻⁶ cm/s | inhibition in vivo at 3 mg/kg (Mus musculus [5]): 67%; bioavailability [7]: 14% |
| Cn1c(N2CCCN(CC/C=C3/c4ccccc4CCc4ccc(CC(=O)O)cc43)CC2)cc(=O)n(C)c1=O | 135 nM | 4.8 ×10⁻⁶ cm/s | – |
| Cn1c(N2CCCN(CC/C=C3/c4ccccc4COc4ccc(CC(=O)O)cc43)CC2)cc(=O)n(C)c1=O | 92 nM | 4 ×10⁻⁶ cm/s | inhibition in vivo at 3 mg/kg (Mus musculus [5]): 32% |
| CC(C(=O)O)c1ccc2c(c1)N(CCCN1CCCN(c3cc(=O)n(C)c(=O)n3C)CC1)c1ccccc1CO2 (stereo not drawn) | 128 nM | 1.9 ×10⁻⁶ cm/s | – |
| Cn1c(N2CCCN(CCCN3c4cc(C(=O)O)ccc4COc4ccccc43)CC2)cc(=O)n(C)c1=O | 530 nM | 1.6 ×10⁻⁶ cm/s | – |
| Cn1c(N2CCN(CCCN3c4ccccc4Sc4ccc(CC(=O)O)cc43)CC2)cc(=O)n(C)c1=O | – | – | inhibition in vivo at 10 mg/kg (Mus musculus [1]): 64%; Activity (Mus musculus [2]): 38%; Ratio IC50 (Homo sapiens): 11; inhibition in vivo at 3 mg/kg (Mus musculus [5]): 82%; ED70 (Mus musculus [8]): 1.61 mg/kg; IC50 [6]: 430 nM; inhibition in vivo at 10 mg/kg (Mus musculus [3]): 73% |
| Cn1c(N2CCCN(CC/C=C3/c4ccccc4COc4ccc(C(=O)O)cc43)CC2)cc(=O)n(C)c1=O | 63 nM | 3.8 ×10⁻⁶ cm/s | – |
| Cn1c(N2CCN(CC/C=C3/c4ccccc4COc4ccc(C(=O)O)cc43)CC2)cc(=O)n(C)c1=O | 325 nM | – | – |

More lines, main results first:

| IC50 (Histamine H1 receptor) | Papp A→B at 2 h [4] | SMILES | also measured |
| --- | --- | --- | --- |
| 255 nM | 3 ×10⁻⁶ cm/s | Cn1c(N2CCN(CCCN3c4ccccc4COc4ccc(CC(=O)O)cc43)CC2)cc(=O)n(C)c1=O | – |
| 54 nM | 2.6 ×10⁻⁶ cm/s | Cn1c(N2CCCN(CCCN3c4ccccc4CCc4ccc(CC(=O)O)cc43)CC2)cc(=O)n(C)c1=O | – |
| 128 nM | 1.6 ×10⁻⁶ cm/s | Cn1c(N2CCCN(CCCN3c4ccccc4COc4ccc(CC(=O)O)cc43)CC2)cc(=O)n(C)c1=O | – |
| 140 nM | – | Cn1c(N2CCN(CCCN3c4ccccc4COc4ccc(C(=O)O)cc43)CC2)cc(=O)n(C)c1=O | Activity (Mus musculus [2]): 20% |
| 41 nM | 6.3 ×10⁻⁶ cm/s | Cn1c(N2CCCN(CCCN3c4ccccc4COc4ccc(C(=O)O)cc43)CC2)cc(=O)n(C)c1=O | inhibition in vivo at 3 mg/kg (Mus musculus [5]): 87%; bioavailability [7]: 23% |
| 70 nM | 4.4 ×10⁻⁶ cm/s | Cn1c(N2CCCN(CCCN3c4ccccc4CCc4ccc(C(=O)O)cc43)CC2)cc(=O)n(C)c1=O | inhibition in vivo at 10 mg/kg (Mus musculus [1]): 46%; inhibition in vivo at 3 mg/kg (Mus musculus [5]): 50%; bioavailability [7]: 33%; inhibition in vivo at 10 mg/kg (Mus musculus [3]): 30% |
